pIC50: −log10 of the molar value. Active and inactive are the calls of the source. No cut-off for these calls is given here.
Legend:
[1] = target: T1, Retinoic acid receptor RXR-alpha (Homo sapiens) (UniProt P19793); assay: Antagonist activity against RXRalpha in human HepG2 cells assessed as inhibition of AKT phosphorylation at 5 and 10 uM after 24 hrs by Western blotting method; type: cell-based
T1 sequence (whole entry): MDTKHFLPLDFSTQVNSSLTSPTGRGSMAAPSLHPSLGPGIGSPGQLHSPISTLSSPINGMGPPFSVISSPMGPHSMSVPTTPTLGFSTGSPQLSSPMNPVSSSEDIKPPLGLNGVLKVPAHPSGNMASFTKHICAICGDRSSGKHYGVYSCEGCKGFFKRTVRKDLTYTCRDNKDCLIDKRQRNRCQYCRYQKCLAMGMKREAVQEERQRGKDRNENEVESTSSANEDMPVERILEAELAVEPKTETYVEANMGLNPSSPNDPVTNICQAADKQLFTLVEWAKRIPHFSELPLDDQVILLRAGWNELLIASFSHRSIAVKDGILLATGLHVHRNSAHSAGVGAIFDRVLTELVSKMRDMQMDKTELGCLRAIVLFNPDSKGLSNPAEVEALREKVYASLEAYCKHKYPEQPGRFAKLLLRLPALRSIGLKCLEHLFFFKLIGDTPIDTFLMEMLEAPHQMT
How it was run: (§1)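 A549 or HepG2 cells were exposed to compound for 24 h, then with or without TNFα (20 ng/mL) for 30 min more. Lysates were immunoblotted for AKT activation. One of three to five similar experiments shown.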

[2] = target: T1, Retinoic acid receptor RXR-alpha (Homo sapiens); assay: Antagonist activity against RXRalpha in human pancreatic cancer cells assessed as inhibition of AKT phosphorylation at 5 and 10 uM after 24 hrs by Western blotting method; type: cell-based; details: Cancer cell lines
[3] = target: T1, Retinoic acid receptor RXR-alpha (Homo sapiens); assay: Antagonist activity against RXRalpha delta80 mutant (unknown origin) expressed in human A549 cells assessed as reduction in TNFalpha-induced interaction of Myc-tagged RXRalpha- delta80 with p85alpha by co-immunoprecipitation assay; type: cell-based
How it was run: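 A549 cells were transfected with Myc-RXRα-Δ80 (truncated RXRα mimic) and treated with or without TNFα and/or compound. Anti-Myc immunoprecipitates were immunoblotted for endogenous p85α and Myc-RXRα-Δ80. One of three to five similar experiments shown.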

[4] = target: Nuclear receptor subfamily 4immunitygroup A member 1 (Homo sapiens) (UniProt P22736); assay: Antagonist activity against Nur77 ligand binding domain (unknown origin) expressed in human MCF7 cells assessed as inhibition of all-trans-RA-induced receptor transactivation at 10 uM after 18 hrs by luciferase reporter gene based mammalian one-hybrid assay; type: cell-based
How it was run: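 MCF-7 cells co-transfected with pG5-Luc and the pBind-LBD fusion: Nur77, RARγ or ER. Agonists were all-trans-RA 10⁻⁷ M for RARγ and Nur77, and propyl pyrazole triol 10 μM for ER. Compound at 10 μM for 18 h. Dual-luciferase read-out normalized to Renilla. Mean ± SD.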

[5] = target: T2, Oxysterols receptor LXR-alpha (Homo sapiens) (UniProt Q13133); assay: Antagonist activity against LXRalpha ligand binding domain (unknown origin) expressed in human MCF7 cells assessed as inhibition of T09-induced receptor transactivation at 10 uM after 18 hrs by luciferase reporter gene based mammalian one-hybrid assay; type: cell-based
T2 sequence (whole entry): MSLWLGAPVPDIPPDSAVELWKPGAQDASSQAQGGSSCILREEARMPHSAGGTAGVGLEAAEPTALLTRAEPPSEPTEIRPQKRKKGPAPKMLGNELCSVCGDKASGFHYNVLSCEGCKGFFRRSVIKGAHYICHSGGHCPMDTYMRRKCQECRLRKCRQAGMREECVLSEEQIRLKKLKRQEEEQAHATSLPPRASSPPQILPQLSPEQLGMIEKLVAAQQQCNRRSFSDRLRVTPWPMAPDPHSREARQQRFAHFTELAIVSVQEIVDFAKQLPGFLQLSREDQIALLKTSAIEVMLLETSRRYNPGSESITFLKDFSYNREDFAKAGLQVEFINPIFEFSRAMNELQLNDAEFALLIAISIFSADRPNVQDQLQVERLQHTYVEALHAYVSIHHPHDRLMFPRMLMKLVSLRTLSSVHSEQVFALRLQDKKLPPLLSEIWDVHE

[6] = target: Retinoic acid receptor alpha/Retinoid X receptor alpha (Homo sapiens) (UniProt P10276+P19793); assay: Antagonist activity against RXRalpha/RARalpha ligand binding domain (unknown origin) expressed in human HEK293T cells assessed as inhibition of 9-cis-RA/T09-induced receptor transactivation at 2 and 10 uM after 18 hrs by luciferase reporter gene based mammalian one-hybrid assay; type: cell-based; details: HEK-293T
[7] = target: Retinoic acid receptor RXR-alpha/oxysterols receptor LXR-alpha (Homo sapiens) (UniProt P19793+Q13133); assay: Antagonist activity against RXRalpha/LXRalpha ligand binding domain (unknown origin) expressed in human HEK293T cells assessed as inhibition of 9-cis-RA/T09-induced receptor transactivation at 2 and 10 uM after 18 hrs by luciferase reporter gene based mammalian one-hybrid assay; type: cell-based; details: HEK-293T
[8] = target: T3, Retinoic acid receptor RXR-beta (Homo sapiens) (UniProt P28702); assay: Antagonist activity against RXRbeta ligand binding domain (unknown origin) expressed in human HEK293T cells assessed as inhibition of 9-cis-RA-induced receptor transactivation at 2 and 10 uM after 18 hrs by luciferase reporter gene based mammalian one-hybrid assay; type: cell-based; details: HEK-293T
T3 sequence (whole entry): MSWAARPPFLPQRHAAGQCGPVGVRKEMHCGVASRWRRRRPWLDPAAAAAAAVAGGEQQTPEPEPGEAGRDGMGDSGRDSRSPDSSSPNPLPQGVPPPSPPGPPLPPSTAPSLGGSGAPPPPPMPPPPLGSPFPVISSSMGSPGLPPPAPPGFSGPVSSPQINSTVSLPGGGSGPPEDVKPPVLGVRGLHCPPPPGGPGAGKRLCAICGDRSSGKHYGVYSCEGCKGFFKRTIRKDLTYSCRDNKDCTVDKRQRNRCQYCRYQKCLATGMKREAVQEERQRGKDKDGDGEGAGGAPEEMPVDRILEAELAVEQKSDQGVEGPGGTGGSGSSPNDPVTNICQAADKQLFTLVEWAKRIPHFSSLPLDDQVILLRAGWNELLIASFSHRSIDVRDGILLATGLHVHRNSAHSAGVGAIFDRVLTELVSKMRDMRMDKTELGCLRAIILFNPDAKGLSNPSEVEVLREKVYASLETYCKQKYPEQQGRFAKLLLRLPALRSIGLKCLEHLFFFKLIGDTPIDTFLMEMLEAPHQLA

[9] = target: T4, Retinoic acid receptor RXR-alpha (Homo sapiens, UniProt P19793); assay: Antagonist activity against Myc-tagged RXRalpha ligand binding domain (unknown origin) expressed in human HEK293T cells assessed as inhibition of 9-cis-RA-induced receptor transactivation after 18 hrs by luciferase reporter gene based mammalian one-hybrid assay; type: cell-based, HEK-293T
T4 sequence (P19793 whole entry): T1 sequence (whole entry)
How it was run: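 HEK293T cells co-transfected with pG5-Luc and pBind-RXRα-LBD. […] Luciferase reporter activity measured. Mean ± SD.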

[10] = target: T1, Retinoic acid receptor RXR-alpha (Homo sapiens); assay: Antagonist activity against RXRalpha in TNFalpha-stimulated human HepG2 cells assessed as inhibition of AKT phosphorylation at 5 and 10 uM pre-treated for 24 hrs before TNFalpha addition by Western blotting method; type: cell-based; how it was run: as §1

Sequence of Nuclear receptor subfamily 4immunitygroup A member 1 (Homo sapiens) (P22736 whole entry, the tested form may be a part): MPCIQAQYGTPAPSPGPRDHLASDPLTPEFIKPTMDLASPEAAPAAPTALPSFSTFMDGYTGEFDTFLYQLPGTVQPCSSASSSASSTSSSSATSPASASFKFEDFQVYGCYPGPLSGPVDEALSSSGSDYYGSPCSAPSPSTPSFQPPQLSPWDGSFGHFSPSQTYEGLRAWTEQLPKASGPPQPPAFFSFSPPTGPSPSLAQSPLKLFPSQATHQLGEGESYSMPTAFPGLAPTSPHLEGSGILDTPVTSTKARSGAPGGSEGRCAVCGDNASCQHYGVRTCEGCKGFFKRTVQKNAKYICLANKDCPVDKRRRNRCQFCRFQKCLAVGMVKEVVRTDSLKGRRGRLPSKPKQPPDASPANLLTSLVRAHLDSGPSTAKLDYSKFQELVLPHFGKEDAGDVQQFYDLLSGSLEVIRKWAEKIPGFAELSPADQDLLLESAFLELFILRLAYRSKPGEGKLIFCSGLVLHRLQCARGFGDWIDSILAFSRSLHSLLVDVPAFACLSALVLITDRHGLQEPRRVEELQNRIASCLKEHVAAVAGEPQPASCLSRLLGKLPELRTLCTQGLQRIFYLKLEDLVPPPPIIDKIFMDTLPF

`Cc1cc(=O)oc2c(/C=N/NC(=O)CSc3nc4ccccc4s3)c(O)ccc12` was tested, and the inhibition [1] was “Dose-dependent effect”, the inhibition [2] was “Active” and the inhibition [3] was “Active”. For the same compound, the inhibition [4] was “inactive”, the inhibition [5] was “Active” and the inhibition [6] was “inactive”. For the same compound, the inhibition [7] was “inactive”, the inhibition [8] was “Active” and the pIC50 [9] was 5.61. For the same compound, the inhibition [10] was “Active”.
